Experiments:
CYP3A4 = CYP3A4 (Homo sapiens, UniProt P08684); assay: (§1) Time-dependent inhibition of CYP3A4 in human liver microsomes using testosterone as substrate assessed as remaining activity at 30 uM preincubated with compound in presence of NADPH-generating system followed by substrate addition by UPLC analysis relative to control; type: ADME, Microsome; conditions: human liver microsomes, probe testosterone, read-out: Activity
In short: (§2)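 Compound at 30 µM preincubated at 37 °C with human liver microsomes in pH 7.4 phosphate buffer plus an NADPH-generating system. CYP3A4 activity then measured as testosterone 6β-hydroxylation by UPLC, expressed as % of DMSO control. Remaining activity = preincubated activity ÷ non-preincubated activity × 100; n = 2.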

[1] = target: 2-acylglycerol O-acyltransferase 2 (Homo sapiens, UniProt Q3SYC2); assay: Inhibition of N-terminal FLAG-tagged full-length human MGAT2 expressed in human FreeStyle 293-F cell membrane using 13Cx18oleoyl-CoA and 2-oleoyl-glycerol as substrate preincubated for 60 mins followed by substrate addition and measured after 30 mins by RapidFire mass spectrometric analysis; type: cell membranes
In short: (§3)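 FreeStyle293 cells transfected and harvested after 2 days; total membranes isolated by ultracentrifugation. Reaction started with 13C18 oleoyl-CoA and 2-oleoyl-glycerol (20 µM each), run 30 min at room temperature. Stopped with acetonitrile/formic acid containing 1,2-dioleoyl-glycerol; read by RapidFire/MS.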

[2] = 1-Octanol/aqueous buffer partition coefficient, logD of the compound at pH 7.4 by HPLC analysis; type: physicochemical
NIH3T3 = assay: Cytotoxicity against BALB/c mouse 3T3 cells assessed as reduction in cell viability at 6.25 uM incubated for 1 hrs in absence of UV irradiation by Celltiter-Glo assay relative to control; type: toxicity, cell-based; conditions: nih3t3, 1 h
In short: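 BALB/c 3T3 cells seeded at 2.5 × 10^3 cells/well and grown 1 day. Compound at 6.25 µM in EBSS with 1 mM HEPES, preincubated 1 h. Plate kept dark (–UV) while the paired plate was irradiated. Medium replaced, cultured 24 h more. Viability read as cellular ATP by CellTiter-Glo, % of 1% DMSO control; n = 3, mean ± SD.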

[3] = Metabolic stability in mouse liver microsomes assessed as intrinsic clearance at 1 uM incubated for 15 to 30 mins in presence of NADPH-generating system by LC/MS/MS analysis; type: ADME, Microsome; conditions: time 15-30 min, read-out: CLH
In short: (§4)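 Compound at 1 µM with 0.2 mg/mL liver microsomal protein in 50 mM phosphate buffer pH 7.4. Reaction started by NADPH-generating system (5 mM MgCl2, 5 mM glucose-6-phosphate, 0.5 mM β-NADP+, 1.5 U/mL G6PDH). Stopped with acetonitrile at 15 and 30 min and analysed by LC/MS/MS. Velocity taken as slope of concentration–time plot.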

[4] = Metabolic stability in human liver microsomes assessed as intrinsic clearance at 1 uM incubated for 15 to 30 mins in presence of NADPH-generating system by LC/MS/MS analysis; type: ADME, Microsome; conditions: time 15-30 min, read-out: CLH; in short: as §4
[5] = target: 2-acylglycerol O-acyltransferase 2 (Mus musculus, UniProt Q80W94); assay: Inhibition of N-terminal FLAG-tagged full-length mouse MGAT2 expressed in human FreeStyle 293-F cell membrane using 13Cx18oleoyl-CoA and 2-oleoyl-glycerol as substrate preincubated for 60 mins followed by substrate addition and measured after 30 mins by RapidFire mass spectrometric analysis; type: cell membranes; in short: as §3
[6] = Volume of distribution at steady state in mouse at 0.1 mg/kg, iv administered as cassette dose by LC/MS/MS analysis; type: ADME, organism-based; conditions: in vivo, read-out: Vdss
In short: (§5)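 Non-fasted mice dosed by cassette, iv 0.1 mg/kg or po 1 mg/kg suspended in 0.5% methylcellulose aqueous solution; plasma obtained from blood by centrifugation, deproteinized with acetonitrile, and compound concentrations measured by LC/MS/MS.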

[7] = Total clearance in mouse at 0.1 mg/kg, iv administered as cassette dose by LC/MS/MS analysis; type: ADME, organism-based; conditions: in vivo; in short: as §5
[8] = AUC in mouse at 1 mg/kg, po administered as cassette dose by LC/MS/MS analysis; type: ADME, organism-based; conditions: in vivo; in short: as §5
[9] = MRT in mouse at 1 mg/kg, po administered as cassette dose by LC/MS/MS analysis; type: ADME, organism-based; conditions: in vivo; in short: as §5
[10] = Oral bioavailability in mouse at 1 mg/kg administered as cassette dose by LC/MS/MS analysis; type: ADME, organism-based; conditions: in vivo; in short: as §5
[11] = Permeability of compound at pH 7.4 by PAMPA assay; type: ADME; conditions: read-out: permeability
In short: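 Passive permeability measured by PAMPA at pH 7.4.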

Cytochrome P450 3A4 = Cytochrome P450 3A4 (Homo sapiens, UniProt P08684); assay: as §1; type: ADME, Microsome; conditions: microsomes, 30 µM; in short: as §2
Chain of Cytochrome P450 3A4 (P08684 whole entry): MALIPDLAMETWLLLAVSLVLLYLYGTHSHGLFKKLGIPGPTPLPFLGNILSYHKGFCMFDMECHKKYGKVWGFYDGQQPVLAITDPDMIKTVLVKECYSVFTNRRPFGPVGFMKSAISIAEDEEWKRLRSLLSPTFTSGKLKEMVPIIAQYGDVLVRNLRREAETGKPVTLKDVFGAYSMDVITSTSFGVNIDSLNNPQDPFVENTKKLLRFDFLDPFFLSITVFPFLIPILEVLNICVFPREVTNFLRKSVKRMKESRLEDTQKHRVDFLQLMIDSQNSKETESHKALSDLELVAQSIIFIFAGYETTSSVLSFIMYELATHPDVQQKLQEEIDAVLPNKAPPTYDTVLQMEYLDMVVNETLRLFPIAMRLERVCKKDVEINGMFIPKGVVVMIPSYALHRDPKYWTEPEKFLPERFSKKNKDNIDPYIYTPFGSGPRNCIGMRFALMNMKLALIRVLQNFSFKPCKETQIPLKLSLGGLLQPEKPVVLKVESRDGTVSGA

Chain of CYP3A4 (P08684 whole entry): as above
Chain of 2-acylglycerol O-acyltransferase 2 (Homo sapiens, UniProt Q3SYC2) (Q3SYC2 whole entry): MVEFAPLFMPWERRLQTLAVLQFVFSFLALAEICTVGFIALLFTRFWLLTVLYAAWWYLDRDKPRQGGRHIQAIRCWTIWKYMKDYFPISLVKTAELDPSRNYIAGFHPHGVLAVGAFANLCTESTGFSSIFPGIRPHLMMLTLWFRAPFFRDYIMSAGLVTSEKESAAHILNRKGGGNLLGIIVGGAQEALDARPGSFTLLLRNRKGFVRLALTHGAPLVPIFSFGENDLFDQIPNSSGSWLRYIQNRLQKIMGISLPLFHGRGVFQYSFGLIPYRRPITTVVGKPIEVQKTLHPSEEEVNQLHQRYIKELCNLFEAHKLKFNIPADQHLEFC
Chain of 2-acylglycerol O-acyltransferase 2 (Mus musculus, UniProt Q80W94) (Q80W94 whole entry): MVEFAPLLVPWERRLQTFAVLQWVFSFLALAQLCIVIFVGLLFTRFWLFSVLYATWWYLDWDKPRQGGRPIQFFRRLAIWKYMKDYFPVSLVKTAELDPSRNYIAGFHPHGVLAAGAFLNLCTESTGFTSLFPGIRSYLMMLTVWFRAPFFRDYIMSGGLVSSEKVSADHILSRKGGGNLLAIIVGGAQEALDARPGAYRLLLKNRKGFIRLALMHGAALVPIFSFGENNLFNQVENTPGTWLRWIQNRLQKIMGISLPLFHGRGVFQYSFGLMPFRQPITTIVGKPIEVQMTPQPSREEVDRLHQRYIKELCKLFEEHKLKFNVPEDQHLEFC

Row | SMILES | activity at 30 µM (CYP3A4) [%] | IC50 [1] [nM] | logD [2] | Activity (NIH3T3) [%] | further results
1 | CC(=O)Nc1cc(S(=O)(=O)Nc2ccc(F)cc2F)cc2c1N(CCc1ccccc1)CC2 | 13 | 1 | – | – | –
2 | O=C1CCCN1c1cc(S(=O)(=O)Nc2c(F)cc(Cl)cc2F)cc2c1N(c1ncc(-n3ccc(C(F)(F)F)n3)cn1)CC2 | – | 8.2 | 3.1 | 105 | –
3 | O=C1CCCN1c1cc(S(=O)(=O)Nc2c(F)cc(Cl)cc2F)cc2c1N(c1ncc(-c3ccc(C(F)(F)F)cc3F)cn1)CC2 | – | 0.42 | 4.1 | 98 | –
4 | O=C1CCCN1c1cc(S(=O)(=O)Nc2c(F)cc(Cl)cc2F)cc2c1N(c1ncc(-n3cc(C(F)(F)F)cn3)cn1)CC2 | – | 6.2 | 3.1 | 109 | –
5 | O=C1CCCN1c1cc(S(=O)(=O)Nc2c(F)cc(Cl)cc2F)cc2c1N(C(=O)Nc1ccc(C(F)(F)F)cc1)CC2 | 89 | 30 | 3.3 | – | –
6 | Cn1nc(C(F)(F)F)cc1-c1cnc(N2CCc3cc(S(=O)(=O)Nc4c(F)cc(Cl)cc4F)cc(N4CCNC4=O)c32)nc1 | – | 3.7 | 2.7 | 111 | microsomal CLint at 1 µM [3]: 33 µL/min/mg; microsomal CLint at 1 µM [4]: 4 µL/min/mg; IC50 [5]: 1.9 nM; Vd [6]: 1.96 L/kg; clearance [7]: 39.5 mL/min/kg; AUC [8]: 72 ng·h/mL; MRT [9]: 2.3 h; bioavailability [10]: 16%; Papp [11]: 4 ×10⁻⁶ cm/s
7 | O=C1CCCN1c1cc(S(=O)(=O)Nc2c(F)cc(Cl)cc2F)cc2c1N(c1ccc(-c3ccc(C(F)(F)F)cc3)cc1)CC2 | – | 0.25 | 4.5 | 95 | TDI (Cytochrome P450 3A4): Not Active
8 | Cc1cc(C(F)(F)F)nn1-c1cnc(N2CCc3cc(S(=O)(=O)Nc4c(F)cc(Cl)cc4F)cc(N4CCCC4=O)c32)nc1 | – | 2.1 | 2.9 | 112 | microsomal CLint at 1 µM [3]: 27 µL/min/mg; IC50 [5]: 1.1 nM; Vd [6]: 1.02 L/kg; clearance [7]: 7.85 mL/min/kg; AUC [8]: 1120 ng·h/mL; MRT [9]: 2.6 h; bioavailability [10]: 52%; Papp [11]: 18.5 ×10⁻⁶ cm/s
9 | O=C1CCCN1c1cc(S(=O)(=O)Nc2ccc(F)cc2F)cc2c1N(C(=O)Nc1ccc(C(F)(F)F)cc1)CC2 | 43 | 3.4 | – | – | –
10 | O=C1CCCN1c1cc(S(=O)(=O)Nc2c(F)cc(Cl)cc2F)cc2c1N(c1ncc(-c3ccc(C(F)(F)F)cc3)cn1)CC2 | – | 0.69 | 3.8 | 105 | TDI (Cytochrome P450 3A4): Not Active
11 | O=C1CCCN1c1cc(S(=O)(=O)Nc2ccc(F)cc2F)cc2c1N(C(=O)OC1CCN(CC(F)(F)C(F)(F)F)CC1)CC2 | 59 | 4.1 | 3.7 | – | –
12 | O=C1CCCN1c1cc(S(=O)(=O)Nc2ccc(C(F)(F)F)cc2F)cc2c1N(C(=O)OC1CCN(CC(F)(F)C(F)(F)F)CC1)CC2 | 93 | 42 | 4.1 | – | –
13 | O=C1CCCN1c1cc(S(=O)(=O)Nc2c(F)cc(Cl)cc2F)cc2c1N(C(=O)OC1CCN(CC(F)(F)C(F)(F)F)CC1)CC2 | 82 | 19 | 3.8 | – | –
14 | O=C1CCCN1c1cc(S(=O)(=O)Nc2c(F)cc(F)cc2F)cc2c1N(C(=O)OC1CCN(CC(F)(F)C(F)(F)F)CC1)CC2 | 95 | 75 | 3.4 | – | –
